{"source": "paper PMC5079537", "about": "(Cancer cell, 2016)", "key": {"[1]": {"tested_on": "MDM2 and XIAP expression in ALL and NB cells", "experiment": "Western blot for MDM2 and XIAP expression in cancer cells", "format": "cell-based, human", "in_short": "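MDM2-overexpressing ALL lines (EU-1, EU-3) and NB lines (SH-EP1, NB-1691) were treated with test compounds for 24 hr. Time-course and dose-response runs were done in EU-1. Lysis was in Tris pH 7.6/NaCl/1% NP-40 buffer with phosphatase and protease inhibitors. Lysates were resolved by SDS-PAGE, transferred to nitrocellulose, probed for MDM2 and XIAP, and detected by chemiluminescence.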"}, "XIAP IRES [2]": {"target": "XIAP IRES", "experiment": "Fluorescent titration binding assay", "details": "read-out: binding Kd to XIAP IRES", "in_short": "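Fluorescence-labelled XIAP IRES RNA (excitation 485 nm, emission 530 nm) titrated with increasing test compound concentrations. Relative change in fluorescence intensity traced and normalised to derive binding Kd.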"}, "MDM2 RING protein [3]": {"target": "T1, MDM2 RING protein (Homo sapiens, UniProt Q00987)", "T1 sequence (Q00987 438-479 limits assumed)": "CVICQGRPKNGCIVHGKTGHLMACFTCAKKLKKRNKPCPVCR", "experiment": "Fluorescent titration binding assay", "in_short": "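Binding to GST-MDM2 RING protein measured by fluorescence titration, using the protein's intrinsic fluorescence (excitation 280 nm, emission 335 nm). Protein titrated with increasing test compound concentrations. Relative change in fluorescence intensity traced and normalised to derive binding Kd.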"}, "[4]": {"tested_on": "12 cancer cell lines (6 ALL and 6 NB)", "format": "cell-based", "details": "24 hr"}, "[5]": {"tested_on": "NBMM cells (normal human hematopoiesis)", "experiment": "Clonogenic analyses for CFU-GM and BFU-E", "format": "cell-based", "details": "colonies after 14 days"}, "[6]": {"tested_on": "human normal bone marrow mononuclear (NBMM) cells", "experiment": "WST cytotoxic assay on normal bone marrow cells", "format": "cell-based", "in_short": "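Normal human bone marrow mononuclear cells came from five consenting donors under IRB approval. Cells in 96-well plates got a range of test compound concentrations for 20 hr, then WST (25 μg/well) for another 4 hr. OD read at 450 nm against 620 nm reference. Mean ± SD of three independent experiments.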"}, "[7]": {"tested_on": "caspases 3, 7 and 9, PARP", "experiment": "Western blot and ELISA for caspase activation and PARP cleavage", "format": "cell-based, human", "details": "ALL and NB cells", "in_short": "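Western blot of caspase-3 activation and PARP cleavage in cancer cells treated with test compounds at 1 or 10 μM, or a control compound at 10 μM, over a time course. Cells were lysed in 50 mM Tris pH 7.6, 150 mM NaCl, 1% NP-40 with phosphatase and protease inhibitors. Lysates were run on SDS-PAGE, transferred to nitrocellulose, probed with specific antibodies and detected by chemiluminescence.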"}, "[8]": {"tested_on": "endogenous MDM2 in cancer cells", "experiment": "IP-Western blot for ubiquitination of endogenous MDM2", "format": "cell-based, human", "in_short": "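EU-1 cells treated with 10 μM test compound or a control compound. Lysed in Tris pH 7.6/NaCl/NP-40 buffer with protease and phosphatase inhibitors, cleared, then immunoprecipitated with anti-MDM2 on protein G/protein A-agarose. Immunoprecipitates run on SDS-PAGE, transferred to nitrocellulose, probed with anti-ubiquitin and detected by chemiluminescence.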"}, "[9]": {"tested_on": "Hsd:ICR (CD-1) normal mice", "details": "100 mg/kg"}, "EU-1 cells": {"tested_on": "EU-1 cells", "experiment": "Annexin-V FITC staining for apoptosis", "format": "cell-based, human", "details": "10 μM", "in_short": "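EU-1 cells treated with 10 μM test compound were washed in PBS and stained with FITC-annexin V and 7-AAD using a kit per the maker's protocol. Read by fluorescence microscopy (annexin V green, 7-AAD red) and by flow cytometry. For flow quantitation, cells were treated for 24 hr. Mean of three independent experiments, bars ± SD.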"}, "MYCN IRES": {"tested_on": "MYCN IRES", "experiment": "Dicistronic reporter assay, control IRES", "format": "cell-based"}, "[10]": {"tested_on": "Hsd:ICR (CD-1) normal mice", "experiment": "Maximum tolerated dose", "format": "in vivo", "details": "doses between 25 and 200 mg/kg i.p., 3 days/week x 2 courses"}, "p53 in EU-1 cells [11]": {"tested_on": "p53 in EU-1 cells", "experiment": "Western blot for p53 expression", "format": "cell-based, human", "details": "1 μM MX3 or 10 μM MX69, 2 to 8 hr after treatment"}, "MDM2 RING protein [12]": {"target": "T1, MDM2 RING protein", "experiment": "ITC binding assay", "details": "read-out: binding Kd to MDM2 RING protein"}, "p53 in EU-1 cells [13]": {"tested_on": "p53 in EU-1 cells", "experiment": "CHX pulse-chase assay, p53 turnover", "format": "cell-based, human", "details": "control less than 30 min"}, "MDM2 in EU-1 cells": {"tested_on": "MDM2 in EU-1 cells", "experiment": "CHX pulse-chase assay, MDM2 turnover", "format": "cell-based, human", "details": "10 μM for 4 hr, control greater than 90 min"}, "[14]": {"tested_on": "EU-1 leukemia cells in SCID mice", "experiment": "EU-1 leukemia xenograft in SCID mice", "format": "in vivo"}, "XIAP IRES [15]": {"tested_on": "XIAP IRES", "experiment": "Dicistronic reporter assay", "format": "cell-based", "details": "dicistronic plasmid pRL-xi-FL"}}, "data": [{"smiles": "O=C1c2c(O)ccc(O)c2C(=O)c2c(NCCNCCO)ccc(NCCNCCO)c21", "note": "[MX3, mitoxantrone, reference compound]", "values": [{"measurement": "inhibition of MDM2 and XIAP protein expression", "setting": "[1]", "value": "inhibited expression of both MDM2 and XIAP"}, {"measurement": "Kd", "setting": "XIAP IRES [2]", "value": 5260, "unit": "nM"}, {"measurement": "binding to MDM2 RING protein", "setting": "MDM2 RING protein [3]", "value": "neither of these leads bound"}, {"measurement": "cytotoxic effect", "setting": "[4]", "value": "most potent cytotoxic effect"}, {"measurement": "inhibitory effect on BFU-E", "setting": "[5]; 1 μM", "value": "severe inhibitory effects"}, {"measurement": "cell survival of NBMM", "setting": "[6]; 2 μM, 24 hr", "value": "about 50%"}, {"measurement": "activation of caspases 3, 7 and 9 and cleavage of PARP", "setting": "[7]", "value": "activation of these caspases and cleavage of PARP were detected"}, {"measurement": "ubiquitination of endogenous MDM2", "setting": "[8]", "value": "induced ubiquitination"}]}, {"smiles": "Cc1ccc(NS(=O)(=O)c2ccc3c(c2)C2C=CCC2C(c2ccc(C(=O)O)cc2)N3)cc1C", "note": "(stereo not drawn) [MX69]", "values": [{"measurement": "ALT", "setting": "[9]", "value": "no significant increases"}, {"measurement": "AST", "setting": "[9]", "value": "no significant increases"}, {"measurement": "BUN", "setting": "[9]", "value": "no significant increases"}, {"measurement": "PLT", "setting": "[9]", "value": "no significant decreases"}, {"measurement": "WBC", "setting": "[9]", "value": "no significant decreases"}, {"measurement": "histopathology of heart, liver and kidney", "setting": "[9]", "value": "no evidence of toxicity"}, {"measurement": "Annexin-V positive cells", "setting": "EU-1 cells", "value": "over 90%"}, {"measurement": "inhibition of MDM2 and XIAP protein expression", "setting": "[1]", "value": "inhibited expression of both MDM2 and XIAP"}, {"measurement": "activity on the MYCN IRES", "setting": "MYCN IRES", "value": "no activity"}, {"measurement": "Kd", "setting": "MDM2 RING protein [3]; read-out: binding Kd to MDM2 RING protein", "value": 2340, "unit": "nM"}, {"measurement": "tolerability, deaths by day 30", "setting": "[10]", "value": "well tolerated, with no deaths"}, {"measurement": "p53 protein levels", "setting": "p53 in EU-1 cells [11]", "value": "significantly increased"}, {"measurement": "Kd", "setting": "MDM2 RING protein [12]", "value": 2750, "unit": "nM"}, {"measurement": "cytotoxic effect", "setting": "[4]", "value": "significant cytotoxic effect"}, {"measurement": "inhibitory effect on BFU-E", "setting": "[5]; 10 μM", "value": "little inhibitory effect"}, {"measurement": "inhibitory effect on CFU-GM", "setting": "[5]; 10 μM", "value": "little inhibitory effect"}, {"measurement": "p53 half-life", "setting": "p53 in EU-1 cells [13]", "value": "remarkably increased"}, {"measurement": "MDM2 half-life", "setting": "MDM2 in EU-1 cells", "value": "< 30", "unit": "min"}, {"measurement": "mice that died within 98–143 days after inoculation", "setting": "[14]; 50 mg/kg i.p.", "value": "Forty"}, {"measurement": "mice that died within 98–143 days after inoculation", "setting": "[14]; 75 mg/kg i.p.", "value": 20, "unit": "%"}, {"measurement": "adverse effects (body weight, fur pattern)", "setting": "[14]; up to 40-days post-treatment", "value": "no adverse effects"}, {"measurement": "cell survival of NBMM", "setting": "[6]; 2–8 μM for 24 hr", "value": "over 90%"}, {"measurement": "XIAP IRES-mediated translation of firefly luciferase", "setting": "XIAP IRES [15]", "value": "inhibited"}, {"measurement": "activation of caspases 3, 7 and 9 and cleavage of PARP", "setting": "[7]", "value": "activation of these caspases and cleavage of PARP were detected"}, {"measurement": "ubiquitination of endogenous MDM2", "setting": "[8]", "value": "induced ubiquitination"}]}]}
